This is an account of results in paper PMC7610821 (Chemical communications (Cambridge, England), 2020).

One experiment deals with HCT116 cells. Briefly: Cell viability of HCT116 cells by flow cytometry. In kind it is cell-based, human. The conditions noted are these: HCT116, 40μM, 48 hours. Put shortly: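 Human colon cancer HCT116 cells were exposed to the test compound at 10 and 40 μM. A reference class I HDAC inhibitor was run alongside. Viability was scored by flow cytometry after 48 h of treatment.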
(Flow cytometry measures light scatter and fluorescence of single cells or particles in a stream.)

The subject of experiment [1] is Histone 3 Lysine 56 acetylation (H3K56Ac). The experiment is described as follows: H3K56 acetylation by quantitative western blotting in ES cells. The class given is cell-based. The conditions noted are these: E14 mouse ES cells, 24h; CI-994 = 40μM, Panobinostat = 30 nM.
The target of experiment [2] is LSD1-CoREST-HDAC1 complex (Homo sapiens, UniProt Q13547). The experiment is described as follows: AMC-fluorescence histone deacetylase inhibition assay with purified complex. In kind it is biochemical. The note with it: compared with CI-994, Fig 3A.
Chain of LSD1-CoREST-HDAC1 complex (Q13547 whole entry, other chains not shown): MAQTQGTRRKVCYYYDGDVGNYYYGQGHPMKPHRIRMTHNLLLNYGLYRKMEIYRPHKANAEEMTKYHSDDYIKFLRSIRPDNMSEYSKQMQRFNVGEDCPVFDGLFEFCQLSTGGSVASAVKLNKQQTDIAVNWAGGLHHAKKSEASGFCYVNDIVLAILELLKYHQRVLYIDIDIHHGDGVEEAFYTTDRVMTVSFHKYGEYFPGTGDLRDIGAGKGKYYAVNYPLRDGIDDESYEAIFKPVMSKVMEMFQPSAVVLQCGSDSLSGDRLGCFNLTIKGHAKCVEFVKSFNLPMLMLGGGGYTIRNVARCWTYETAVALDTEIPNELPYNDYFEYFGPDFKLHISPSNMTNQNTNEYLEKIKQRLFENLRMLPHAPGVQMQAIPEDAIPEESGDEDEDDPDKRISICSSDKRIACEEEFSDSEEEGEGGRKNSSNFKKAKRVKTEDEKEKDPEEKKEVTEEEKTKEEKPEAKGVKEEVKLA
Chain of LSD1-CoREST-HDAC1 complex (Q9UKL0 86-485 partner limits assumed, other chains not shown): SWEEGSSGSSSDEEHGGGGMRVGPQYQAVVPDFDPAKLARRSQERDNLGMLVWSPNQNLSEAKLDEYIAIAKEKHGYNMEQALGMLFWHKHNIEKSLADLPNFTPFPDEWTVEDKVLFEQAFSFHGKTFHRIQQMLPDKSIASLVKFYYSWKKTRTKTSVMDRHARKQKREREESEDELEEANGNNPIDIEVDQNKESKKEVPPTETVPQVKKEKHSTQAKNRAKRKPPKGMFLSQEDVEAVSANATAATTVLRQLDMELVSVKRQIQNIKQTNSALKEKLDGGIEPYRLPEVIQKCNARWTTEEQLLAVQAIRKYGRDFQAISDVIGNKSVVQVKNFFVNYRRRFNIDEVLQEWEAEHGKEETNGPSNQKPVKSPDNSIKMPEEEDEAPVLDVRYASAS

For `CC(=O)Nc1ccc(C(=O)Nc2ccccc2N)cc1` [CI-994], the Cell death in the experiment on HCT116 cells was 73%. Consider `Cc1[nH]c2ccccc2c1CCNCc1ccc(/C=C/C(=O)NO)cc1` [Panobinostat], for which the “H3K56 acetylation increase, fold compared to non-treated cells” value in experiment [1] is reported as 15-20 fold. Take `CC(=O)Nc1ccc(C(=O)Nc2ccccc2NC(=O)OC(C)(C)C)cc1` [Compound 5]: the “HDAC inhibition of the LSD1-CoREST-HDAC1 complex (in words)” value in experiment [2] is listed as “no HDAC inhibition”.
